# In ChEMBL document CHEMBL5303300, “EUbOPEN Chemogenomics Library - Multiplex” (2023):
# Values joined by “and” are separate entries in the source; they are usually repeats but may differ in a detail not shown here. Identical values can stand only once.
# Test system: U2OS
# Assay: Multiplex assay against U2OS
# Format: toxicity, cell-based
# Details: human, number of replicates 2
# Procedure, shortened: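 With compound added, live cells were imaged on a CQ1 microscope at 37°C and 5% CO2; staining with Hoechst33342, BioTracker Green Microtubule Cytoskeleton Dye, MitoTracker Red and Annexin V Alexa Fluor 680 had been done at seeding. The CellPathfinder machine-learning gating scheme split cells into Hoechst high-intensity objects or normal cells, normal cells into healthy, pyknosed or fragmented nuclei, and pyknosed cells into mitotic or apoptotic. The tubulin, mitochondrial-mass and membrane-permeability phenotypes are per cents of healthy-nucleus cells.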
# [1] = 12 h, 1 µM, compound concentration 1 uM
# [2] = 12 h, 10 µM, compound concentration 10 uM
# [3] = 24 h, 1 µM, compound concentration 1 uM
# [4] = 24 h, 10 µM, compound concentration 10 uM
# [5] = 48 h, 1 µM, compound concentration 1 uM
# [6] = 48 h, 10 µM, compound concentration 10 uM
smiles,measurement,setting,value
Cc1cn(CCN2CCN(c3ccccc3-c3cc(C#N)cc(C(=O)NCCCN4CCCC4)c3)CC2)c2ccccc12,Population Apoptotic (%),[1],100% and 75%
same,Population Healthy Nuclei (%),[1],73% and 79%
same,Population Hoechst High Intensity Objects (%),[1],0%
same,Population Membrane Permeable-Phenotype (%),[1],8% and 10%
same,Population Mitochondria Different-Phenotype (%),[1],25% and 38%
same,Population Mitotic Cells (%),[1],0% and 25%
same,Population Normal (%),[1],100%
same,Population Pyknosed Nuclei (%),[1],10% and 16%
same,Population Tubulin-Different-Phenotype (%),[1],38% and 27%
same,Population Apoptotic (%),[2],100% and 82%
same,Population Fragmented Nuclei (%),[2],37% and 13%
same,Population Healthy Nuclei (%),[2],37% and 53%
same,Population Hoechst High Intensity Objects (%),[2],0%
same,Population Membrane Permeable-Phenotype (%),[2],33% and 41%
same,Population Mitochondria Different-Phenotype (%),[2],62% and 56%
same,Population Mitotic Cells (%),[2],0% and 17%
same,Population Normal (%),[2],100%
same,Population Pyknosed Nuclei (%),[2],25% and 33%
same,Population Tubulin-Different-Phenotype (%),[2],91%
same,Total Cell Count,[2],64 and 135
same,Population Apoptotic (%),[3],73% and 87%
same,Population Healthy Nuclei (%),[3],54% and 85%
same,Population Hoechst High Intensity Objects (%),[3],0%
same,Population Membrane Permeable-Phenotype (%),[3],8% and 7%
same,Population Mitochondria Different-Phenotype (%),[3],23% and 47%
same,Population Mitotic Cells (%),[3],26% and 12%
same,Population Normal (%),[3],100%
same,Population Pyknosed Nuclei (%),[3],24% and 12%
same,Population Tubulin-Different-Phenotype (%),[3],29% and 24%
same,Population Apoptotic (%),[4],90% and 88%
same,Population Fragmented Nuclei (%),[4],18% and 32%
same,Population Healthy Nuclei (%),[4],42% and 24%
same,Population Hoechst High Intensity Objects (%),[4],0% and 1%
same,Population Membrane Permeable-Phenotype (%),[4],65% and 35%
same,Population Mitochondria Different-Phenotype (%),[4],47% and 78%
same,Population Mitotic Cells (%),[4],9% and 12%
same,Population Normal (%),[4],99% and 98%
same,Population Pyknosed Nuclei (%),[4],39% and 43%
same,Population Tubulin-Different-Phenotype (%),[4],94% and 92%
same,Total Cell Count,[4],162 and 59
same,Population Apoptotic (%),[5],88% and 81%
same,Population Healthy Nuclei (%),[5],60% and 81%
same,Population Hoechst High Intensity Objects (%),[5],0%
same,Population Mitochondria Different-Phenotype (%),[5],11% and 26%
same,Population Mitotic Cells (%),[5],11% and 18%
same,Population Normal (%),[5],100%
same,Population Pyknosed Nuclei (%),[5],22% and 14%
same,Population Tubulin-Different-Phenotype (%),[5],24% and 31%
same,Population Apoptotic (%),[6],100% and 92%
same,Population Fragmented Nuclei (%),[6],17% and 50%
same,Population Hoechst High Intensity Objects (%),[6],0% and 1%
same,Population Membrane Permeable-Phenotype (%),[6],74% and 40%
same,Population Mitochondria Different-Phenotype (%),[6],48% and 20%
same,Population Mitotic Cells (%),[6],0% and 7%
same,Population Normal (%),[6],100% and 98%
same,Population Pyknosed Nuclei (%),[6],38% and 41%
same,Population Tubulin-Different-Phenotype (%),[6],94% and 80%
same,Total Cell Count,[6],168 and 63
O=C1Nc2ccc(C(=O)c3ccco3)cc2C1=Cc1cc(Cl)c(O)c(Cl)c1 [GW406108X],Population Apoptotic (%),[1],25% and 65%
same,Population Fragmented Nuclei (%),[1],11% and 2%
same,Population Healthy Nuclei (%),[1],76% and 87%
same,Population Hoechst High Intensity Objects (%),[1],0%
same,Population Membrane Permeable-Phenotype (%),[1],3% and 0%
same,Population Mitochondria Different-Phenotype (%),[1],0%
same,Population Mitotic Cells (%),[1],75% and 34%
same,Population Normal (%),[1],100%
same,Population Pyknosed Nuclei (%),[1],11% and 9%
same,Population Tubulin-Different-Phenotype (%),[1],76% and 82%
same,Population Apoptotic (%),[2],83% and 47%
same,Population Fragmented Nuclei (%),[2],12% and 4%
same,Population Healthy Nuclei (%),[2],69% and 85%
same,Population Hoechst High Intensity Objects (%),[2],0%
same,Population Membrane Permeable-Phenotype (%),[2],0% and 1%
same,Population Mitochondria Different-Phenotype (%),[2],0%
same,Population Normal (%),[2],100%
same,Population Pyknosed Nuclei (%),[2],18% and 10%
same,Population Tubulin-Different-Phenotype (%),[2],52% and 87%
same,Population Apoptotic (%),[3],40% and 64%
same,Population Fragmented Nuclei (%),[3],4% and 2%
same,Population Healthy Nuclei (%),[3],85% and 88%
same,Population Hoechst High Intensity Objects (%),[3],0%
same,Population Membrane Permeable-Phenotype (%),[3],10% and 1%
same,Population Mitochondria Different-Phenotype (%),[3],2% and 0%
same,Population Mitotic Cells (%),[3],60% and 35%
same,Population Normal (%),[3],100%
same,Population Pyknosed Nuclei (%),[3],10% and 8%
same,Population Tubulin-Different-Phenotype (%),[3],75% and 79%
same,Population Apoptotic (%),[4],87% and 43%
same,Population Fragmented Nuclei (%),[4],8% and 5%
same,Population Healthy Nuclei (%),[4],73% and 82%
same,Population Hoechst High Intensity Objects (%),[4],0%
same,Population Membrane Permeable-Phenotype (%),[4],0% and 1%
same,Population Mitochondria Different-Phenotype (%),[4],0%
same,Population Normal (%),[4],100%
same,Population Pyknosed Nuclei (%),[4],17% and 12%
same,Population Tubulin-Different-Phenotype (%),[4],51% and 90%
same,Population Apoptotic (%),[5],33% and 48%
same,Population Fragmented Nuclei (%),[5],6% and 1%
same,Population Healthy Nuclei (%),[5],79% and 89%
same,Population Hoechst High Intensity Objects (%),[5],0%
same,Population Membrane Permeable-Phenotype (%),[5],2% and 1%
same,Population Mitochondria Different-Phenotype (%),[5],2% and 0%
same,Population Mitotic Cells (%),[5],66% and 51%
same,Population Normal (%),[5],100% and 99%
same,Population Pyknosed Nuclei (%),[5],13% and 8%
same,Population Tubulin-Different-Phenotype (%),[5],85% and 83%
same,Population Apoptotic (%),[6],90% and 51%
same,Population Fragmented Nuclei (%),[6],1% and 6%
same,Population Healthy Nuclei (%),[6],79% and 83%
same,Population Hoechst High Intensity Objects (%),[6],0%
same,Population Membrane Permeable-Phenotype (%),[6],2%
same,Population Mitochondria Different-Phenotype (%),[6],2% and 1%
same,Population Normal (%),[6],100%
same,Population Pyknosed Nuclei (%),[6],18% and 10%
same,Population Tubulin-Different-Phenotype (%),[6],66% and 90%
COc1cc(N(C)c2ccnc3ccc(C(F)(F)F)cc23)cc(OC)c1OC,Population Apoptotic (%),[1],75% and 100%
same,Population Healthy Nuclei (%),[1],84% and 54%
same,Population Hoechst High Intensity Objects (%),[1],0%
same,Population Membrane Permeable-Phenotype (%),[1],2% and 8%
same,Population Mitochondria Different-Phenotype (%),[1],3% and 0%
same,Population Mitotic Cells (%),[1],25% and 0%
same,Population Normal (%),[1],100%
same,Population Pyknosed Nuclei (%),[1],10% and 22%
same,Population Tubulin-Different-Phenotype (%),[1],76% and 50%
same,Population Apoptotic (%),[2],50% and 51%
same,Population Healthy Nuclei (%),[2],65% and 78%
same,Population Hoechst High Intensity Objects (%),[2],0%
same,Population Membrane Permeable-Phenotype (%),[2],10% and 4%
same,Population Mitochondria Different-Phenotype (%),[2],10% and 5%
same,Population Mitotic Cells (%),[2],50% and 48%
same,Population Normal (%),[2],100%
same,Population Pyknosed Nuclei (%),[2],6% and 16%
same,Population Tubulin-Different-Phenotype (%),[2],26% and 34%
same,Population Apoptotic (%),[3],100% and 86%
same,Population Fragmented Nuclei (%),[3],10% and 3%
same,Population Healthy Nuclei (%),[3],75% and 92%
same,Population Hoechst High Intensity Objects (%),[3],0%
same,Population Membrane Permeable-Phenotype (%),[3],0%
same,Population Mitochondria Different-Phenotype (%),[3],4% and 0%
same,Population Mitotic Cells (%),[3],0% and 13%
same,Population Normal (%),[3],100%
same,Population Pyknosed Nuclei (%),[3],14% and 4%
same,Population Tubulin-Different-Phenotype (%),[3],57% and 76%
same,Population Apoptotic (%),[4],66% and 75%
same,Population Healthy Nuclei (%),[4],65% and 79%
same,Population Hoechst High Intensity Objects (%),[4],0%
same,Population Membrane Permeable-Phenotype (%),[4],0% and 5%
same,Population Mitochondria Different-Phenotype (%),[4],14% and 9%
same,Population Mitotic Cells (%),[4],33% and 24%
same,Population Normal (%),[4],100%
same,Population Pyknosed Nuclei (%),[4],9% and 15%
same,Population Tubulin-Different-Phenotype (%),[4],47% and 45%
same,Population Apoptotic (%),[5],75% and 73%
same,Population Fragmented Nuclei (%),[5],11% and 3%
same,Population Healthy Nuclei (%),[5],80% and 90%
same,Population Hoechst High Intensity Objects (%),[5],0%
same,Population Membrane Permeable-Phenotype (%),[5],2% and 1%
same,Population Mitochondria Different-Phenotype (%),[5],2% and 0%
same,Population Mitotic Cells (%),[5],25% and 26%
same,Population Normal (%),[5],100%
same,Population Pyknosed Nuclei (%),[5],7% and 6%
same,Population Tubulin-Different-Phenotype (%),[5],76% and 84%
same,Population Apoptotic (%),[6],66% and 72%
same,Population Healthy Nuclei (%),[6],58% and 87%
same,Population Hoechst High Intensity Objects (%),[6],0%
same,Population Membrane Permeable-Phenotype (%),[6],11% and 3%
same,Population Mitochondria Different-Phenotype (%),[6],14% and 4%
same,Population Mitotic Cells (%),[6],33% and 27%
same,Population Normal (%),[6],100%
same,Population Pyknosed Nuclei (%),[6],26% and 9%
same,Population Tubulin-Different-Phenotype (%),[6],40% and 49%
